Experimental data as given in PubChem BioAssay.
The source made the active and inactive calls. Unless noted, how the calls were made is not given here.

Legend:
[1] = target: Pantothenate synthetase (Mycobacterium tuberculosis (strain ATCC 25618 / H37Rv)) (UniProt P9WIL5); assay: Recombinant Mtb pantothenate synthetase (PanC) inhibitors, coupled enzyme, confirmatory (AID 375); details: coupled enzyme assay; at 10 µM, stronger effect = higher value;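 further: 0% = full reaction with vehicle and 100% = no enzyme background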
[2] = reducers of endogenous Her2 protein level, primary screen, SKBR3 breast tumor cells, AlphaScreen, ATP viability (AID 461;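 active means Her2 level under about 52% in both replicate screens, with viability over 70% of control, limit read from the data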;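 on Her2 level: lower value means less Her2 protein in the cells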;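 on viability: percent of carrier control wells set as 100% viability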); details: 18-24 h, measured here: SKBR3 viability, ATP luminescence, at 10 µM
[3] = target: Receptor tyrosine-protein kinase erbB-2 (Homo sapiens) (UniProt P04626); assay: as above; details: 18-24 h, at 10 µM, stronger effect = lower value
[4] = SK-BR-3 cell growth inhibitors, pilot screen, 24 h, human (AID 572;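 active means viability at or below 10% of carrier control in both of two separate runs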;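 further: compound exposure lasted between 18 and 24 h rather than exactly 24 h; 100% = carrier-treated control wells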); details: SK-BR-3 viability, CellTiter-Glo luminescence, at 10 µM, stronger effect = lower value
[5] = HUVEC growth inhibition – cell-based, human, primary screen (AID 575;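 active means viability at or below 30% in both replicate assays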;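 further: 100% = median of untreated cell wells with 0.1% DMSO on each plate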); details: HUVEC proliferation, CellTiter-Glo luminescence, 72 h; at 10 µM; stronger effect = lower value
In short: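 Test system: primary human umbilical vein endothelial cells. Quantity: 1250 cells/well. Compound: single 10 µM dose, 0.1% DMSO, from 5x medium stock. Timing: 72 h treatment at 37 °C. Detection: ATP-based CellTiter-Glo luminescent read. Benchmarks: vehicle and MePR control wells. Format: 384-well plates coated with collagen.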

[6] = growth inhibitors of H69AR lung tumor, primary screen, human, duplicate replicates (AID 580;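 active means viability at or under a set limit in both replicates, limit being median viability minus 3 SD, cut at about 48% in these data, passing the limit was not always enough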;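 further: 100% = mean luminescence of untreated wells and 0% = no signal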); details: H69AR lung tumor cells viability, ATP luminescence, 72 h; at 10 µM; stronger effect = lower value
[7] = reversal of MRP1-mediated doxorubicin resistance, pilot screen, H69AR cells, doxorubicin co-treatment (AID 601;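 active means viability loss from added drug above about 55%, and viability with drug at most 40%, in both replicates, limit read from the data, passing the limit was not always enough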); details: CellTiter-Glo, 72 h, at 10 µM; for differential viability (reversal): stronger effect = higher value
[8] = 384-well plate pilot, post-Golgi transport modulator project, inhibition of yeast transport mutant growth (AID 636; in the data active means inhibition above about 31%); details: absorbance 615 nm, about 18 h, stronger effect = higher value
[9] = growth suppression of yeast trafficking mutant, preliminary HTS, modulators of trafficking downstream of Golgi apparatus project, 1536-format plate, OD 615 nm (AID 637; in the data active means inhibition above about 30%); details: yeast transport mutant growth, absorbance 615 nm, 18 h; stronger effect = higher value
[10] = H69AR cells + 2 uM doxorubicin, measured here: viability with 2 uM doxorubicin, stronger effect = lower value
[11] = H69AR cells, compound alone cytotoxicity

Receptor tyrosine-protein kinase erbB-2 (Homo sapiens), sequence (P04626 whole entry, looked up): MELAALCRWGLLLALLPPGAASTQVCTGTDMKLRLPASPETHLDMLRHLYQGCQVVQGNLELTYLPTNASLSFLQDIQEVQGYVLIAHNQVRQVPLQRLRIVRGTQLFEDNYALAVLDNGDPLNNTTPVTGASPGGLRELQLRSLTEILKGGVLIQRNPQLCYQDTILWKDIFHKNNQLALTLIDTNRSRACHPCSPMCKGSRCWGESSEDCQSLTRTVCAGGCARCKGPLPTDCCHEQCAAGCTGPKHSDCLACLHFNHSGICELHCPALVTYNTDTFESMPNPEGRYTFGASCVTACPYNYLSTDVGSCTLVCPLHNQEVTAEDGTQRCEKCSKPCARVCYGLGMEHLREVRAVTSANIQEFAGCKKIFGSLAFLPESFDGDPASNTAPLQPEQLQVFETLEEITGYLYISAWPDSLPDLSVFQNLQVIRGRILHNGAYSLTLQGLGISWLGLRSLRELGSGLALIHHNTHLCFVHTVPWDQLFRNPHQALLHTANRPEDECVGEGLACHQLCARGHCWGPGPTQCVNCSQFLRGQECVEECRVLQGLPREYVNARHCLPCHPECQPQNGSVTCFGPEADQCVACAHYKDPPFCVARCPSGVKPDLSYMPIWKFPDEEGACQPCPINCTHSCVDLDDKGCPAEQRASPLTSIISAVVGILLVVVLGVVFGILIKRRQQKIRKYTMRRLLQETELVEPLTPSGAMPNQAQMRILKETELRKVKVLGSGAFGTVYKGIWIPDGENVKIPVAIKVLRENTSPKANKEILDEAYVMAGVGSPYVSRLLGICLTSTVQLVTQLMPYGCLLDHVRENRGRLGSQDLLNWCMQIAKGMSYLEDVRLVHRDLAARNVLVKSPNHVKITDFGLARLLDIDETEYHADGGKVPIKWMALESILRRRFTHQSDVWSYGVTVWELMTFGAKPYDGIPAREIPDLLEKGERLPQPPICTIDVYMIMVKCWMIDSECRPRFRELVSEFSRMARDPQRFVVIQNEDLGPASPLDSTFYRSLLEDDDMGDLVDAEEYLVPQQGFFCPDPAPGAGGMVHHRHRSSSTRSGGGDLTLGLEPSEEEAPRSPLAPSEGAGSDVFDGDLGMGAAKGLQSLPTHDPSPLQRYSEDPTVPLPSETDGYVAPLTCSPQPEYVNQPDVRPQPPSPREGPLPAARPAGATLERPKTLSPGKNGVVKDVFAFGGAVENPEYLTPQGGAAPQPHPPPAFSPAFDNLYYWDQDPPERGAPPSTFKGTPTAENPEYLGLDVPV
Pantothenate synthetase (Mycobacterium tuberculosis (strain ATCC 25618 / H37Rv)), sequence (P9WIL5 whole entry, looked up): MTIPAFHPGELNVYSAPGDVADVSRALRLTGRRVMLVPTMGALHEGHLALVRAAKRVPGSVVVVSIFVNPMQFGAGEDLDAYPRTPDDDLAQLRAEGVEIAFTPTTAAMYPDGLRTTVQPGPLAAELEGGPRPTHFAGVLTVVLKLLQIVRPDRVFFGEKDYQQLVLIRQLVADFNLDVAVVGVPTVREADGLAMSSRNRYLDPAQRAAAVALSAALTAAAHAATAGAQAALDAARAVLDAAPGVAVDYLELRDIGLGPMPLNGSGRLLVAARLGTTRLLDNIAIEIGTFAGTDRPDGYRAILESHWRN

Compound	inhibition [1]	viability [2] [%]	Her2 level [3]	viability [4]	viability [5]	viability [6]	differential viability (reversal) ([7]; H69AR cells + 2 uM doxorubicin)	viability [7, 10] [%]	viability [7, 11] [%]	inhibition [8]	inhibition [9]
O=C(c1ccc2nc(-c3ccco3)c(-c3ccco3)nc2c1)N1CCC2(CC1)OCCO2	0% (inactive)	93	106% (inactive)	93% (inactive)	97.1% (inactive)	90.5% (inactive)	7.87% (inactive)	82.7	90.5	-4.87% (inactive)	4.33% (inactive)
O=C(O)c1nonc1-c1nonc1C(=O)O	0% (inactive)	99	114% (inactive)	99% (inactive)	100% (inactive)	99% (inactive)	1.51% (inactive)	97.5	99	-1.97% (inactive)	6.39% (inactive)
OCC12COC3c4ccccc4C(OC1)N32 (centres undefined)	0% (inactive)	110	118% (inactive)	110% (inactive)	94% (inactive)	97.3% (inactive)	4.61% (inactive)	92.7	97.3	-5.47% (inactive)	-5.81% (inactive)
COc1ccc(C(=O)C(C)(C)NO)cc1	0% (inactive)	108	100% (inactive)	108% (inactive)	99.9% (inactive)	86.5% (inactive)	-2.28% (inactive)	88.8	86.5	-6.49% (inactive)	0.48% (inactive)
CN1CCC(OC(=O)C2c3ccccc3Oc3ccccc32)CC1	2% (inactive)	96.5	96% (inactive)	96.5% (inactive)	64.3% (inactive)	86.4% (inactive)	0.945% (inactive)	85.5	86.4	-0.39% (inactive)	-5.16% (inactive)
CCN1CCN(C(=O)COc2cc(=O)n(CC)c3ccccc23)CC1	0% (inactive)	80.5	104% (inactive)	80.5% (inactive)	89.2% (inactive)	90.3% (inactive)	22.7% (inactive)	67.6	90.3	0.38% (inactive)	0.67% (inactive)
COc1ccccc1OCCCn1cc(C(=O)c2ccco2)c2ccccc21	0% (inactive)	106	96% (inactive)	106% (inactive)	74.9% (inactive)	77.5% (inactive)	-5.27% (inactive)	82.7	77.5	-4.73% (inactive)	-5.33% (inactive)
CCCCn1c(O)c(C(C)=Nc2cccc(C(=O)O)c2)c(=O)[nH]c1=O	0% (inactive)	108	106% (inactive)	108% (inactive)	89.4% (inactive)	105% (inactive)	4.39% (inactive)	100	105	-2.11% (inactive)	9.02% (inactive)
CCOc1ccc(-n2c(O)c(C=NCCN(CC)CC)c(=O)[nH]c2=O)cc1	0% (inactive)	87	105% (inactive)	87% (inactive)	100% (inactive)	103% (inactive)	-0.4% (inactive)	103	103	2.13% (inactive)	-8.06% (inactive)
CN1C(=O)N(C)C(=O)C2(Cc3ccccc3N3CCOCC32)C1=O (centres undefined)	0% (inactive)	104	88% (inactive)	104% (inactive)	94.8% (inactive)	102% (inactive)	8.12% (inactive)	94	102	-6.8% (inactive)	-2.86% (inactive)
CCOc1ccc(Br)c(C2(O)CC(C)N(C)CC2C)c1 (centres undefined)	1% (inactive)	80.5	80.5% (inactive)	80.5% (inactive)	68.2% (inactive)	96.7% (inactive)	19.5% (inactive)	77.1	96.7	-6% (inactive)	-1.48% (inactive)
COc1cc(C2NCc3ccccc3-n3cccc32)ccc1O (centres undefined)	0% (inactive)	104	102% (inactive)	104% (inactive)	105% (inactive)	101% (inactive)	9.64% (inactive)	90.9	101	-5.79% (inactive)	-1.27% (inactive)
CC(C)=CCSc1nnc([C@@H](N)Cc2c[nH]c3ccccc23)o1	7% (inactive)	102	110% (inactive)	102% (inactive)	75.4% (inactive)	94% (inactive)	2.83% (inactive)	91.2	94	-0.27% (inactive)	-8.39% (inactive)
COC(=O)c1cncn1C(C)c1ccccc1 (centres undefined)	0% (inactive)	88.5	80.5% (inactive)	88.5% (inactive)	108% (inactive)	95% (inactive)	6.07% (inactive)	88.9	95	-4.46% (inactive)	-5.25% (inactive)
